Test results: ChEMBL document CHEMBL1772947, “Discovery and optimization of a novel, selective and brain penetrant M1 positive allosteric modulator (PAM): the development of ML169, an MLPCN probe” (Bioorg Med Chem Lett, 2011)
Active and inactive are the calls of the source. The rule behind the calls is not given here.

Legend:
[1] = target: T1, Muscarinic acetylcholine receptor M1 (Rattus norvegicus) (UniProt P08482); assay: Allosteric modulation at rat M1 receptor expressed in CHO cells by calcium mobilization assay relative to acetylcholine; format: functional, cell-based; parameters: concentration or dose not given beside the values
T1 sequence (whole entry): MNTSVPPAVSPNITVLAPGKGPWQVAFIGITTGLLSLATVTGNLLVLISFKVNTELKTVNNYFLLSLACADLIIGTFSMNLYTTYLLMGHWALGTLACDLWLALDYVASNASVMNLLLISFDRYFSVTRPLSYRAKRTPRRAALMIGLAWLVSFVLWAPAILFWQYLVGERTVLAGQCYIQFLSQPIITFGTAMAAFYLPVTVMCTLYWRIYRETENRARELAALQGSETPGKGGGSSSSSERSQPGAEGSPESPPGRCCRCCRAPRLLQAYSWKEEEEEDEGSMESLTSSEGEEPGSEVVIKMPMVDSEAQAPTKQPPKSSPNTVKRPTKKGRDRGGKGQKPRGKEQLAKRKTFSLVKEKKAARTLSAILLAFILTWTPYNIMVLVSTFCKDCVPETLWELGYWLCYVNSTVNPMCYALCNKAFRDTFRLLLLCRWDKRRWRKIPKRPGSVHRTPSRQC

[2] = target: T2, Muscarinic acetylcholine receptor M1 (Rattus norvegicus, UniProt P08482); assay: Allosteric modulation at rat M1 receptor expressed in CHO cells by calcium mobilization assay; format: functional, cell-based
T2 sequence (P08482 whole entry): T1 sequence (whole entry)

[3] = Binding affinity to Sodium channel site 2 at 10 uM by radioligand binding assay
In short: (§1)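 Radioligand binding panel of 68 GPCRs, ion channels and transporters (Lead Profile screen, run externally), compound tested at 10 μM; read-out as percent activity at each target.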

[4] = target: T3, Muscarinic acetylcholine receptor M5 (Homo sapiens) (UniProt P08912); assay: Orthosteric binding affinity to M5 receptor at 10 uM by radioligand binding assay; in short: as §1
T3 sequence (whole entry): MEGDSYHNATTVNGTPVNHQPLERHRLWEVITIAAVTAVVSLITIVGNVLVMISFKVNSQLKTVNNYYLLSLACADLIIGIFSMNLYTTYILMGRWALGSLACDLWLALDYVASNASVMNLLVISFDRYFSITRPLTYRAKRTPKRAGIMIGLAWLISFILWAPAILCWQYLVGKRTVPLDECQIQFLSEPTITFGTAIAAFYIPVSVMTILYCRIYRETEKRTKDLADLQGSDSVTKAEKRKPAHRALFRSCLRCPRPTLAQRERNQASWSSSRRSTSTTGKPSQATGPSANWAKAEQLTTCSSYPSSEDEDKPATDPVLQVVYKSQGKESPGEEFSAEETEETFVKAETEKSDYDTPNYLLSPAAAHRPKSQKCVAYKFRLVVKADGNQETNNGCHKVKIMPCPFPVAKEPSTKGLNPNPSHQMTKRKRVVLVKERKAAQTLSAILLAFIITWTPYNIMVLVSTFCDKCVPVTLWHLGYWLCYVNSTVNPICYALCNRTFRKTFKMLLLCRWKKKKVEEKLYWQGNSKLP

[5] = target: Sodium-dependent dopamine transporter (Homo sapiens) (UniProt Q01959); assay: Binding affinity to DAT at 10 uM by radioligand binding assay; in short: as §1
Sequence of Sodium-dependent dopamine transporter (Homo sapiens) (Q01959 whole entry): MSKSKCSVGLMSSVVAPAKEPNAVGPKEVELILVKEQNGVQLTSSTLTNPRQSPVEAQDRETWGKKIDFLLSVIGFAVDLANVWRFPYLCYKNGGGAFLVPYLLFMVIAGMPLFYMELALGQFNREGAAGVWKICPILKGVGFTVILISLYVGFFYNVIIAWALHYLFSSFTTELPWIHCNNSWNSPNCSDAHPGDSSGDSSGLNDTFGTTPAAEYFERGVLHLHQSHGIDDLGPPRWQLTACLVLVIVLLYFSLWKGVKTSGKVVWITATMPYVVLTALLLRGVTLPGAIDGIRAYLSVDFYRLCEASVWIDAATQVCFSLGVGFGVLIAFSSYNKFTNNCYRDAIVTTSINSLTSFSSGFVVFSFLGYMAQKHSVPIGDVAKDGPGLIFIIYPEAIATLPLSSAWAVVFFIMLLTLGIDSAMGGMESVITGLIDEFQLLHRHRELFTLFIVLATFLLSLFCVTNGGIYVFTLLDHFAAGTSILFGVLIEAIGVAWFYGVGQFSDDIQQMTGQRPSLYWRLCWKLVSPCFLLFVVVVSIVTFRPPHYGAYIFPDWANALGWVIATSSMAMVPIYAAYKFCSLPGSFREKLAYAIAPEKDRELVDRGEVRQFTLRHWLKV

[6] = target: T4, Muscarinic acetylcholine receptor M3 (Homo sapiens, UniProt P20309); assay: Orthosteric binding affinity to M3 receptor at 10 uM by radioligand binding assay; in short: as §1
Target sequence in this assay (P20309 whole entry, looked up): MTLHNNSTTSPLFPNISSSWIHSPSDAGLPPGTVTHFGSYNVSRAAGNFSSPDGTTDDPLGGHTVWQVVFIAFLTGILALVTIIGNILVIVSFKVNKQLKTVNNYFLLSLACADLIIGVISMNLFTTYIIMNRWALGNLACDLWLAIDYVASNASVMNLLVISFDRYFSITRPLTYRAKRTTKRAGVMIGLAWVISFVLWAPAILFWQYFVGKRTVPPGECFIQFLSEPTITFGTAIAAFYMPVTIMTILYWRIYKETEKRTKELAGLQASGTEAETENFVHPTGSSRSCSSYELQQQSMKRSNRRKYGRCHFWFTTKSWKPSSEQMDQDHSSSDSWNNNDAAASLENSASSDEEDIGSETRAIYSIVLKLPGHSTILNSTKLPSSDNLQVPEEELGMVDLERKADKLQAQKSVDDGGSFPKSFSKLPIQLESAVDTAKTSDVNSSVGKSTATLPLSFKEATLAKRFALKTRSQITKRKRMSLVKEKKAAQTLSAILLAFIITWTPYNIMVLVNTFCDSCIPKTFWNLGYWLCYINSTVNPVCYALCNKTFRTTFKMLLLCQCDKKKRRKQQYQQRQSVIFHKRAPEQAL

[7] = target: T1, Muscarinic acetylcholine receptor M1 (Rattus norvegicus); assay: Agonist activity at rat M1 receptor expressed in CHO cells assessed as leftward shift in Ach response at 30 uM by calcium mobilization assay; format: functional, cell-based
[8] = Ratio of AUC in brain to plasma in rat at 10 mg/kg, ip after 1 hr; format: ADME, organism-based; parameters: dose 10 mg/kg, route intraperitoneal; details: brain and plasma
[9] = target: T5, Muscarinic acetylcholine receptor M2 (Homo sapiens) (UniProt P08172); assay: Orthosteric binding affinity to M2 receptor at 10 uM by radioligand binding assay; in short: as §1
T5 sequence (whole entry): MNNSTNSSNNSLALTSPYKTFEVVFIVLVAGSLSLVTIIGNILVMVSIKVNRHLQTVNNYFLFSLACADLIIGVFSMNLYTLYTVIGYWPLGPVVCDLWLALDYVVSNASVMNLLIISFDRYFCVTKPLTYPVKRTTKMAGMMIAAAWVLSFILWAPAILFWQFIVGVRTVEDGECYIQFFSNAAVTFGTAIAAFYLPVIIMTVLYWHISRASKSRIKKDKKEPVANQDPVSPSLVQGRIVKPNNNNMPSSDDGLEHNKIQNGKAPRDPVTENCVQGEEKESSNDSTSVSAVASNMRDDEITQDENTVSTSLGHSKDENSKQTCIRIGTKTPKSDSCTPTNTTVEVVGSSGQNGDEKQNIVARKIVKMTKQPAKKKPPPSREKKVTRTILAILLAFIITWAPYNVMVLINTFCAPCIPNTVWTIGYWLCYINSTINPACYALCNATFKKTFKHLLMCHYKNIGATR

[10] = target: T1, Muscarinic acetylcholine receptor M1 (Rattus norvegicus); assay: Orthosteric binding affinity to rat M1 receptor at 10 uM by radioligand binding assay; in short: as §1
[11] = target: T6, Muscarinic acetylcholine receptor M4 (Homo sapiens) (UniProt P08173); assay: Orthosteric binding affinity to M4 receptor at 10 uM by radioligand binding assay; in short: as §1
T6 sequence (whole entry): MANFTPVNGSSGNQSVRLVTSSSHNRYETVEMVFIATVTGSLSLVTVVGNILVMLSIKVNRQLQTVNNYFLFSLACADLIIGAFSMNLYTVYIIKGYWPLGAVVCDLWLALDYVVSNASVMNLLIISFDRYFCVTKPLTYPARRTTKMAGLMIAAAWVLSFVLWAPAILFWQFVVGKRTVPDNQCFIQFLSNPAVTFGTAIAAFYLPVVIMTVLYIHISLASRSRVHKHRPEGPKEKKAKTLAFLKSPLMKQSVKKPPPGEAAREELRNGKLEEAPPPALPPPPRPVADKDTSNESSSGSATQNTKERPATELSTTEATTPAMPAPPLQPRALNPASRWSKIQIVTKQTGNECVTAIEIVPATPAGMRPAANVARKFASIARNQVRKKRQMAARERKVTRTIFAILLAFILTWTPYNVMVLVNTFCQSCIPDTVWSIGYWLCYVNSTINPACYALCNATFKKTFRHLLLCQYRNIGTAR

[12] = target: T7, Muscarinic acetylcholine receptor M5 (Homo sapiens, UniProt P08912); assay: Agonist activity at M5 receptor; format: functional
T7 sequence (P08912 whole entry): T3 sequence (whole entry)

[13] = target: T8, Muscarinic acetylcholine receptor M4 (Homo sapiens, UniProt P08173); assay: Agonist activity at M4 receptor; format: functional
T8 sequence (P08173 whole entry): T6 sequence (whole entry)

[14] = target: T4, Muscarinic acetylcholine receptor M3; assay: Agonist activity at M3 receptor; format: functional
Target sequence in this assay (P20309 whole entry): as the sequence (P20309 whole entry, looked up) above

[15] = target: T9, Muscarinic acetylcholine receptor M2 (Homo sapiens, UniProt P08172); assay: Agonist activity at M2 receptor; format: functional
T9 sequence (P08172 whole entry): T5 sequence (whole entry)

Row | Compound | Activity [1] [%] | EC50 [2] [µM] | also measured
1 | COc1cccc(Cn2cc(S(=O)(=O)CC(=O)Nc3cc(C)on3)c3ccccc32)c1 | 79 |  | 
2 | Cc1cc(NC(=O)CS(=O)(=O)c2cn(Cc3cccc(-c4cn[nH]c4)c3F)c3ccccc23)no1 | 103 | 4.4 | 
3 | Cc1cc(NC(=O)CS(=O)(=O)c2cn(Cc3cccc(Br)c3)c3cc(F)cc(F)c23)no1 | 103 |  | 
4 | Cc1cc(NC(=O)CS(=O)(=O)c2cn(Cc3cc(Br)ccc3F)c3ccccc23)no1 | 84 |  | Activity [3]: 83%; Activity [4]: inactive; Activity [5]: 83%; Activity [6]: inactive; fold change (FC) [7]: 49; Kp at 1 h [8]: 0.32; Activity [9]: inactive; Activity [10]: inactive; Activity [11]: inactive
5 | Cc1cc(NC(=O)CS(=O)(=O)c2cn(Cc3cccc(-c4ccccc4)c3)c3ccccc23)no1 |  | > 10 | 
6 | Cc1cc(NC(=O)CS(=O)(=O)c2cn(Cc3ccc(F)cc3Br)c3ccccc23)no1 |  | > 10 | 
7 | Cc1cc(NC(=O)CS(=O)(=O)c2cn(Cc3cccc(-c4ccc(Cl)nc4)c3)c3ccccc23)no1 |  | > 10 | 
8 | Cc1cc(NC(=O)CS(=O)(=O)c2cn(Cc3cccc(-c4ccc(N5CCCC5)nc4)c3)c3ccccc23)no1 |  | > 10 | 
9 | Cc1cc(NC(=O)CS(=O)(=O)c2cn(Cc3cc(-c4cn[nH]c4)ccc3F)c3ccccc23)no1 | 96 | 3.07 | 
10 | Cc1cc(NC(=O)CS(=O)(=O)c2cn(Cc3ccc(F)c(Cl)c3)c3ccccc23)no1 |  | > 10 | 
11 | Cc1cc(NC(=O)CS(=O)(=O)c2cn(Cc3ccccc3Cl)c3ccccc23)no1 |  | 9.71 | EC50 [12]: > 30 µM; EC50 [13]: > 30 µM; EC50 [14]: > 30 µM; EC50 [15]: > 30 µM
12 | Cc1cc(NC(=O)CS(=O)(=O)c2cn(Cc3cc(Br)cc(Br)c3)c3ccccc23)no1 |  | > 10 | 
13 | Cc1cc(NC(=O)CS(=O)(=O)c2cn(Cc3ccc(Cl)c(Cl)c3)c3ccccc23)no1 |  | > 10 | 
14 | Cc1cc(NC(=O)CS(=O)(=O)c2cn(Cc3ccc(OC(F)(F)F)cc3)c3ccccc23)no1 |  | > 10 | 
15 | Cc1cc(NC(=O)CS(=O)(=O)c2cn(Cc3ccccc3F)c3ccccc23)no1 |  | > 10 | 
16 | Cc1cc(NC(=O)CS(=O)(=O)c2cn(Cc3cccc(C#N)c3)c3ccccc23)no1 |  | > 10 | 
17 | Cn1cc(-c2ccc(CN3C(=O)C(=O)c4ccccc43)c(F)c2)cn1 |  |  | Kp at 1 h [8]: 0.1
18 | COc1ccccc1Cn1cc(S(=O)(=O)CC(=O)Nc2cc(C)on2)c2ccccc21 |  | > 10 | 

Row | Compound | Activity [1] [%] | EC50 [2] [µM] | also measured
19 | Cc1cc(NC(=O)CS(=O)(=O)c2cn(Cc3ccc(Cl)cc3)c3ccccc23)no1 |  | > 10 | 
20 | Cc1cc(NC(=O)CS(=O)(=O)c2cn(Cc3cccc(Br)c3F)c3ccccc23)no1 |  | > 10 | 
21 | Cc1cc(NC(=O)CS(=O)(=O)c2cn(Cc3cccc(-c4cn[nH]c4)c3)c3ccccc23)no1 | 90 |  | 
22 | COc1ccc(Cn2cc(S(=O)(=O)CC(=O)Nc3cc(C)on3)c3ccccc32)cc1 |  | > 10 | 
23 | Cc1cc(NC(=O)CS(=O)(=O)c2cn(Cc3ccc(C(F)(F)F)cc3)c3ccccc23)no1 |  | > 10 | 
24 | Cc1cc(NC(=O)CS(=O)(=O)c2cn(Cc3ccc(F)cc3F)c3ccccc23)no1 |  | > 10 | 
25 | Cc1cc(NC(=O)CS(=O)(=O)c2cn(Cc3cccc(-c4ccc(N5CCOCC5)nc4)c3)c3ccccc23)no1 |  | > 10 | 
26 | Cc1cc(NC(=O)CS(=O)(=O)c2cn(Cc3cccc(Cl)c3F)c3ccccc23)no1 | 56 |  | 
27 | Cc1cc(NC(=O)CS(=O)(=O)c2cn(Cc3cccc(-c4cnn(C)c4)c3)c3ccccc23)no1 | 102 | 3.21 | 
28 | Cc1cc(NC(=O)CS(=O)(=O)c2cn(Cc3cccc(-c4ccc(N5CCNCC5)nc4)c3)c3ccccc23)no1 |  | > 10 | 
29 | Cc1cc(NC(=O)CS(=O)(=O)c2cn(Cc3cccc(C(F)(F)F)c3)c3ccccc23)no1 |  | > 10 | 
30 | Cc1cc(NC(=O)CS(=O)(=O)c2cn(Cc3ccc(F)c(-c4cn[nH]c4)c3)c3ccccc23)no1 |  | > 10 | 
31 | CCC(C)n1cc(-c2cccc(Cn3cc(S(=O)(=O)CC(=O)Nc4cc(C)on4)c4ccccc43)c2)cn1 (configuration not stated) |  | > 10 | 
32 | Cc1cc(NC(=O)CS(=O)(=O)c2cn(Cc3cccc(Br)c3)c3ccccc23)no1 | 91 |  | 
33 | Cc1cc(NC(=O)CS(=O)(=O)c2cn(Cc3ccc(F)c(Br)c3)c3ccccc23)no1 |  | > 10 | 
34 | Cc1cc(NC(=O)CS(=O)(=O)c2cn(Cc3cccc(Cl)c3)c3ccccc23)no1 | 96 |  | 
35 | Cc1cc(NC(=O)CS(=O)(=O)c2cn(Cc3cccc(-c4cn[nH]c4)c3)c3cc(F)cc(F)c23)no1 | 102 |  | fold change (FC) [7]: 98
